Screening results from PubChem.
LMPTP inh: LMPTP (human) inhibition; P24666; recombinant LMPTP-A, OMFP fluorogenic substrate, fluorescence intensity; inhibition, % at 20 µM; 360,000 tested, 0.22% active;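 active = compounds that cut the enzyme signal by at least half of the control window in the single-dose screen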;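 also: plate controls were DMSO wells with enzyme plus substrate for no effect and substrate without enzyme for full effect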
Target sequence (P24666 whole entry, looked up): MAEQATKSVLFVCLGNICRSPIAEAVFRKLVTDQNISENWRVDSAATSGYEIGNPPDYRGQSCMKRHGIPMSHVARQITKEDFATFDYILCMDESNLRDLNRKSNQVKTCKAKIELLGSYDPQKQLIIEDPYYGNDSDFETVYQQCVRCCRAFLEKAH
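Assay system: LMPTP-A enzyme. Input: 0.625 nM LMPTP-A final. Probe or stimulus: 400 µM OMFP. Compound dosing: single 20 µM dose. Schedule: 50 min dark incubation at room temperature. Detection: fluorescence intensity of OMFP turnover product. Read-out: percent inhibition versus substrate-only and uninhibited controls. Benchmarks: no-enzyme low control, uninhibited high control.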
STEP inh: inhibitors of human striatal-enriched phosphatase STEP; recombinant STEP, OMFP fluorogenic substrate, fluorescence; inhibition, % at 20 µM; 360,000 tested, 0.25% active; AID 588621;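 active = inhibition at 20 µM, scaled per plate between control wells, above about 37%, limit read from the data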;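 also: 0% = DMSO with enzyme and substrate and 100% = substrate only without enzyme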
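medium = Bis-Tris buffer pH 6.0, 2.5 mM DTT, 0.005% Tween 20 | test system = STEP (striatal-enriched tyrosine phosphatase) enzyme, cell-free | measure = normalized % inhibition | compound dosing = 20 µM, 1% DMSO | also added = 25 µM OMFP | schedule = reaction 20 min, ambient temperature | measured by = fluorescence read at 480 nm ex / 540 nm em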
Scp-1 inhibitor: blocks human Scp-1 phosphatase activity; Recombinant Scp1, phosphopeptide, malachite green phosphate absorbance; 340,000 tested, 0.88% active; inhibition, % at 20 µM;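 active = inhibition above about 50% at 20 µM, limit read from the data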;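 also: plate controls were DMSO wells with enzyme for no effect and wells lacking enzyme for full effect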
Target sequence (Q9GZU7 76-261 limits assumed): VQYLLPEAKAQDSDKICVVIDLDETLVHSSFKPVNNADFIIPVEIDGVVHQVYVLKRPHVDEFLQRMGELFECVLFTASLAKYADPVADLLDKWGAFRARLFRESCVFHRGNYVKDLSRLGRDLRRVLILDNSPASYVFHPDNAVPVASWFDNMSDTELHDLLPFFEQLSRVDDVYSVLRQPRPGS
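Test system – truncated SCP-1 phosphatase (76-261aa) · Reagent – Phosphorylated 17-residue peptide substrate · Incubation – 45 min room-temperature reaction, 5 min colour, 30 min stabiliser · Detection – colorimetric phosphate reagent with accelerator and stabiliser, absorbance at 630 nm · Measure – % inhibition at 20 µM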
DNMT1 inh: blocks human DNA methyltransferase DNMT1; P26358; DNMT1 molecular beacon, Hinp1I cleavage, fluorescence; inhibition (reported as % activation of signal), % at 10 µM; 360,000 tested, 0.83% active; AID 588458; in the data active = inhibition above about 50%
SUMO1-SIM PPI: alters human SUMO1 binding to SIM partners | P63165 | SUMO1 binding to a labelled peptide, TR-FRET, 1 h | inhibition, % at 20 µM | 360,000 tested, 0.33% active | AID 602429; in the data active = inhibition above about 37%
Target sequence (P63165 whole entry, looked up): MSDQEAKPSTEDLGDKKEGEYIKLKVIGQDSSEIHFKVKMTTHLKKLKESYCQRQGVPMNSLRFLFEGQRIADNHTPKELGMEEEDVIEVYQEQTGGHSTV
Beacon interf DR: shows spectral interference in the DNMT1 beacon assay; 200 tested, under 10 active; AID 602382; shares compounds with DNMT1 inh; molecular beacon fluorescence, spectral interference counter-screen; IC50, µM; call rule not given here
DNMT1 inh conf: DNMT1 inhibition confirmation, single concentration; shares compounds with DNMT1 inh; DNMT1 molecular beacon HinP1I cleavage, fluorescence; inhibition, % at 10 µM; 2,300 tested, 8% active;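 active = average inhibition of at least 30% in the single-concentration confirmation test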
Beacon interf: beacon fluorescence artifact counter-screen | shares compounds with DNMT1 inh | 2,300 tested, 1% active | activation (fluorescence interference), % at 10 µM | DNMT1 molecular beacon spectral interference counterscreen, fluorescence 485/520;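 active = activation of at least 30% at 10 µM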;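 also: DNMT1 catalytic domain with a HinP1I cleavage step and a FAM/dabcyl DNA beacon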
Numbers without * were called inactive. A selection: hits, their analogues and other compounds. The true share with any hit is near 1.7%.

For ClC(Cl)(Cl)c1nc(N/N=C/c2ccncc2)c2ccccc2n1 the results were LMPTP inh 0.3, STEP inh -2.2, Scp-1 inhibitor -4.2, DNMT1 inh 54.9*, SUMO1-SIM PPI -1.6, DNMT1 inh conf 6.0 and Beacon interf 6.6.
Screening COc1ccc(/C=C/C(=O)C(C)(C)C)cc1OC returned LMPTP inh -0.7, STEP inh -0.3, Scp-1 inhibitor -7.7, DNMT1 inh 50.4*, SUMO1-SIM PPI -12.4, DNMT1 inh conf 3.9 and Beacon interf 4.1.
`CN1CCN(Cc2cc(=O)oc3cc4c(cc23)CCC4)CC1` gave LMPTP inh -2.0, STEP inh -2.2, Scp-1 inhibitor -8.5, DNMT1 inh 4.7 and SUMO1-SIM PPI -1.8.
Screening Cc1ccc(/C=N/Nc2ccnc3cc(Cl)ccc23)c(C)c1 returned LMPTP inh 3.3, STEP inh 15.2, Scp-1 inhibitor 3.8, DNMT1 inh 61.8*, SUMO1-SIM PPI 3.5, DNMT1 inh conf 5.6 and Beacon interf -1.0.
COC(=O)CN1C(=O)S/C(=C/c2ccc(N3CCCCC3)o2)C1=O was read as LMPTP inh 2.3, STEP inh -57.7, Scp-1 inhibitor 0.4, DNMT1 inh 67.0*, SUMO1-SIM PPI -129.8, DNMT1 inh conf 70.3* and Beacon interf 52.5*.
For Cc1nn(-c2ccccc2)c(Cl)c1/C=N/Nc1ccc(S(=O)(=O)Nc2ccccc2C(=O)O)cc1[N+](=O)[O-] the results were LMPTP inh 43.3, STEP inh 7.9, Scp-1 inhibitor 0.2, DNMT1 inh 100.5*, SUMO1-SIM PPI 21.3, Beacon interf DR >99, DNMT1 inh conf 81.8* and Beacon interf -9.8.
For O=C(Nc1ccc(N2CCCC2)cc1)c1ccc([N+](=O)[O-])cc1Cl the results were LMPTP inh 35.6, STEP inh 0.6, Scp-1 inhibitor 1.0, DNMT1 inh 74.2*, SUMO1-SIM PPI -9.6, DNMT1 inh conf 1.4 and Beacon interf -1.8.
Screening CCc1ccc(/C=N/N2CCN(c3ccccn3)CC2)cc1 returned LMPTP inh 2.9, STEP inh 3.9, Scp-1 inhibitor -11.4, DNMT1 inh 74.9*, SUMO1-SIM PPI -0.8, DNMT1 inh conf 1.6 and Beacon interf 2.8.
c1cc2ccc3ccc(-n4cnnn4)c4ccc(c1)c2c34 was read as LMPTP inh 13.0, STEP inh 1.2, Scp-1 inhibitor 27.5, DNMT1 inh 59.9*, SUMO1-SIM PPI -2.6, DNMT1 inh conf 5.3 and Beacon interf 3.5.
Screening O=C(CNS(=O)(=O)c1ccccc1)OCC(=O)c1ccccc1Cl returned LMPTP inh -1.1, STEP inh -3.0, Scp-1 inhibitor -4.7, DNMT1 inh 2.6 and SUMO1-SIM PPI 4.1.
O=C(Nc1ccccc1)Nc1nnc(SCc2ccc(Cl)cc2)s1 was read as LMPTP inh 0.2, STEP inh -1.7, Scp-1 inhibitor -4.0, DNMT1 inh 9.4 and SUMO1-SIM PPI 0.8.
For Cn1c(N)c(C(=O)COC(=O)CSc2ccc3ccccc3c2)c(=O)n(C)c1=O the results were LMPTP inh 0.4, STEP inh 1.4, Scp-1 inhibitor -8.7, DNMT1 inh 0.0 and SUMO1-SIM PPI -1.4.
For O=C(O)C1=CCC=CC1C(=O)O (configuration not stated) the results were LMPTP inh 12.5, STEP inh 19.6, DNMT1 inh 98.7*, SUMO1-SIM PPI 69.3*, DNMT1 inh conf 17.0 and Beacon interf 3.7.
O=C(N=Nc1c(O)[nH]c2ccccc12)c1cccc(S(=O)(=O)N2CCCCC2)c1 was read as LMPTP inh 9.0, STEP inh -1.1, Scp-1 inhibitor 13.0, DNMT1 inh 5.7 and SUMO1-SIM PPI -2.0.
`Cc1nc(N)ncc1CCC1OCCO1` gave LMPTP inh 5.9, STEP inh 1.1, DNMT1 inh -2.1 and SUMO1-SIM PPI 6.1.
`NC(=O)CC(NC(=O)Cc1ccc(Br)cc1)c1ccc(NC2CCCC2)c([N+](=O)[O-])c1` (configuration not stated) gave LMPTP inh 1.5, STEP inh 2.9, Scp-1 inhibitor -5.6, DNMT1 inh 53.8*, SUMO1-SIM PPI -11.8, DNMT1 inh conf 3.1 and Beacon interf 1.6.
`CN(C(=O)c1cccc(NC(=O)Cc2ccc(NC(=O)C3CCCN(C(=O)C4CCC4)C3)cc2)c1)C1CC1` (configuration not stated) gave LMPTP inh -0.8, STEP inh -2.9, Scp-1 inhibitor -8.3, DNMT1 inh -2.3 and SUMO1-SIM PPI -1.1.
O=C(O)c1cc(O)c2c(c1)C(=O)c1cc(O)cc(O)c1C2=O was read as LMPTP inh 3.6, STEP inh 9.3, Scp-1 inhibitor 63.6*, DNMT1 inh 81.2*, SUMO1-SIM PPI 19.7, DNMT1 inh conf 15.8 and Beacon interf -1.6.
For COCCCn1c(=N)c(C(N)=S)cc2c(=O)n3cccc(C)c3nc21 the results were LMPTP inh 6.3, STEP inh 6.8, Scp-1 inhibitor -9.0, DNMT1 inh 54.0*, SUMO1-SIM PPI 22.2, DNMT1 inh conf 3.7 and Beacon interf 0.7.
CNC(=O)CSc1nnc(SCCC(=O)O)s1 was read as LMPTP inh -0.4, STEP inh -1.4, Scp-1 inhibitor -1.2, DNMT1 inh 72.5*, SUMO1-SIM PPI 5.1, DNMT1 inh conf -0.2 and Beacon interf 1.4.
C=CCn1cc(/C=C/c2cc[n+](C)cc2)c2ccccc21 was read as LMPTP inh -2.7, STEP inh -13.6, Scp-1 inhibitor 16.4, DNMT1 inh 16.4 and SUMO1-SIM PPI -89.5.
O=C1c2c(Cl)c(Cl)c(Cl)c(Cl)c2C(=O)N1c1nccs1 was read as LMPTP inh -0.3, STEP inh 9.9, Scp-1 inhibitor -1.8, DNMT1 inh 11.2 and SUMO1-SIM PPI 18.5.
For Nc1c(C(=O)O)ccc2c1C(=O)c1ccccc1C2=O the results were LMPTP inh 8.7, STEP inh 7.7, Scp-1 inhibitor 0.4, DNMT1 inh -1.0 and SUMO1-SIM PPI 10.2.
